# Source: PubChem
# rRNA inh HTS: selective bacterial rRNA inhibition in E. coli | E. coli WT GFP vs humanized-ribosome RFP mutants, fluorescence, 24 h; stronger effect = lower value; DMSO median 0, no signal -100 | GFP signal change (wild-type ribosome), % (concentration not given with the values) | 1.6% of 350,000 active | AID 720706;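 active means significant combined selectivity score with lowered wild-type GFP, culture density cut under 30%, mutant RFP and density less affected; inactive means any of these conditions unmet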
# CFTR F508del cor: correctors of CFTR F508del function in bronchial epithelial cells | CFBE cells, YFP halide quenching; stimulated with forskolin plus potentiator P3; % fluorescence drop versus neutral controls | activity (quench increase), % at 7.58 µM | 0.36% of 350,000 active;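 active means mean added fluorescence quench of at least 8% versus neutral control, with both replicates also reaching 8%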;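 further: cells transiently co-express mutant CFTR-F508del with the halide-sensitive YFP; corrector assay measuring rescue of mutant channel to the surface after 24 h compound exposure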
# ERAP1 inh: ERAP1 (human) enzyme inhibition | recombinant ERAP1, Leu-AMC fluorescence, 60 min | inhibition, % at 10.7 µM | 0.15% of 340,000 active;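 active means mean replicate inhibition of at least 30%, or all replicates individually reaching that 30% level; inactive means mean below 30% and not every replicate reaching it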;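 further: 0% = neutral control wells and 100% = L-leucinethiol positive control wells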
# S100A4 inh HTS: blocks human S100A4 binding to myosin IIA peptide. 0.14% of 360,000 active. P26447. AID 652163. S100A4/TAMRA-MyoIIA peptide fluorescence polarization. inhibition, % at 10.7 µM;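 active means mean inhibition of at least 70% across replicates, with every replicate also reaching that level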
# Target sequence (P26447 whole entry, looked up): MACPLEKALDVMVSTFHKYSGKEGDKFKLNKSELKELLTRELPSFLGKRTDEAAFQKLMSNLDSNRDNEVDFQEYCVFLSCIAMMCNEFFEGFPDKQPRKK
#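 System – human S100A4 monomer protein, biochemical binding assay · Buffer or medium – Calcium-containing HEPES buffer, pH 7.2 · Timing – 5 min between mix addition and reading · Also added – TAMRA-labelled myosin IIA heavy-chain peptide probe, 5 nM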
# SIRT5 block: sirtuin-5 (human) deacylase inhibition; Purified SirT5, succinyl-peptide AMC, trypsin-coupled fluorescence; 1.1% of 330,000 active; Q9NXA8; AID 652115; inhibition, % at 15 µM; in the data active means inhibition above about 15%
# Target sequence (Q9NXA8 whole entry, looked up): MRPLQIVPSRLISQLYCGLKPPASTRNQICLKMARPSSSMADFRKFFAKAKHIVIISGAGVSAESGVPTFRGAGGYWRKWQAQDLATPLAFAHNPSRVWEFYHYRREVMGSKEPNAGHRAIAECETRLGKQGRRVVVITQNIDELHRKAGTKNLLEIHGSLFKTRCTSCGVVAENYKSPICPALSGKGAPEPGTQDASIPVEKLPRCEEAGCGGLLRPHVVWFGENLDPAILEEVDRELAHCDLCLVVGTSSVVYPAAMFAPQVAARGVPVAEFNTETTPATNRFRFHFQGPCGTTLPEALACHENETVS
# Numbers without * were called inactive; nt = no result given. Compounds with a hit are over-represented: about 3.1% of the library has one in this group of screens.
SMILES,rRNA inh HTS,CFTR F508del cor,ERAP1 inh,S100A4 inh HTS,SIRT5 block
O=C(C1CCCC1)N1CC[C@@H]2[C@H](CO)Nc3ccc(Br)cc3[C@@H]21,-5,2,-6,-1,5
COc1cc(OC)c(C2=NOC(C(=O)N3CCc4ccccc4C3)C2)cc1Cl (stereo not given),-26*,-5,-4,1,2
Cc1ccc(S(=O)(=O)Nc2ccc3c(c2)C(=O)N([C@H](C)CO)C[C@H](C)[C@@H](CN(C)C(=O)c2ccccc2)OCCCC[C@@H](C)O3)cc1,-1,5,0,-14,9
O=C(Cn1nc(C(F)F)cc1C(F)F)NNC(=S)Nc1ccc([N+](=O)[O-])cc1,-18*,-1,-2,-2,2
Nc1nc(SCC(=O)Nc2cccc(Oc3ccccc3)c2)n[nH]1,-24*,2,-4,17,-2
C[C@H](CO)N1C[C@H](C)[C@H](CN(C)C(=O)Cc2cccnc2)Oc2cc(C#Cc3ccccc3F)ccc2S1(=O)=O,-9,0,-3,3,2
O=C(CN1C(=O)C2C3CC(C(Br)C3Br)C2C1=O)Nc1ccc(C(=O)O)cc1 (stereo not given),7,0,nt,11,23*
Clc1ccc(-c2c[n+](Cc3ccc(Br)cc3)c3n2CCCCC3)cc1,-52*,4,2,-4,-8
Cc1ccc(-c2cc(C(=O)N3CC4(C)CC3CC(C)(C)C4)no2)cc1 (stereo not given),6,1,4,-2,-2
CC(=O)c1sc2nc(C)c3c(c2c1N)CCCC3,-33*,-3,-8,-1,4
Cn1c(SCc2ccccc2)nnc1-c1ccco1,13,-1,-1,2,nt
C=CCn1c(O)c(N=NC(=S)Nc2ccccc2F)c2ccccc21,-21*,6,-1,3,2
COc1ccccc1-c1ccc2c(c1)O[C@@H](CN(C)S(=O)(=O)c1ccc(C)cc1)[C@H](C)CN([C@@H](C)CO)S2(=O)=O,5,-1,4,-38,-3
CCC(=O)Nc1ccc2c(c1)OC[C@@H](C)N(C(=O)c1ccc(F)cc1)C[C@H](C)[C@@H](OC)CN(C)C2=O,5,-1,2,1,5
Cc1ccccc1S(=O)(=O)N1CCCCN2[C@H](CO)[C@H](c3ccc(-c4ccccc4)cc3)[C@H]2C1,nt,-6,5,-3,17*
Cc1ccc(/C=N/NC(=O)c2ccc3ccccc3c2)s1,-17,11*,-2,-3,1
O=C(c1csc(Nc2cccc3ccccc23)n1)N1CCCC1,-32*,2,-4,0,-18
C[C@H]1CN([C@@H](C)CO)C(=O)c2cc(NC(=O)CCCCCC(=O)Nc3ccccc3N)ccc2O[C@H]1CN(C)Cc1ccc(-c2ccccc2)cc1,4,-2,nt,nt,nt
C[C@@H]1CN([C@H](C)CO)C(=O)c2cccc(NC(=O)CCCCCC(=O)Nc3ccccc3N)c2O[C@H]1CN(C)Cc1ccc(Cl)c(Cl)c1,-10,3,3,4,15*
Cc1ccc(S(=O)(=O)N2CCN(C(=O)COC(=O)/C=C/c3ccc(C(F)(F)F)cc3)CC2)c(C)c1,-6,-1,-1,-7,-1
O=C(Nc1ccc2c(c1)[C@H]1C[C@H](CC(=O)N3CCc4ccccc4C3)O[C@H](CO)[C@H]1O2)Nc1ccccc1F,-6,0,2,-5,15*
COc1ccc([N+](=O)[O-])cc1/C=N/NC(=O)CNC(=O)c1cccc(F)c1,-23*,2,4,12,nt
CCCNC(=O)N1CC2(CCN(C(=O)c3ccncc3)CC2)c2c([nH]c3cc(OC)ccc23)[C@H]1CO,-1,-4,-3,4,6
C[C@H]1CN([C@@H](C)CO)S(=O)(=O)c2ccc(-c3cncnc3)cc2O[C@H]1CN(C)Cc1ccccn1,nt,-1,0,3,-0.3*
CCCNC(=O)N1C[C@@H](O)COC[C@H]2O[C@H](CC(=O)N[C@H]3CCN(Cc4ccccc4)C3)CC[C@@H]21,-1,-2,3,-1,0
SMILES,rRNA inh HTS,CFTR F508del cor,ERAP1 inh,S100A4 inh HTS,SIRT5 block
CN(C)S(=O)(=O)c1cccc(NC(=S)N/N=C/c2cc(Br)ccc2O)c1,-48,-2,-1,1,29*
CCCOP(=O)(c1ccc(N(C)C)cc1)C(Nc1ccccc1)c1ccc(N(C)C)cc1 (stereo not given),nt,0,2,6,29*
Cc1noc(C)c1S(=O)(=O)Nc1ccc2c(c1)C(=O)N([C@H](C)CO)C[C@H](C)[C@@H](CN(C)S(=O)(=O)c1ccc(F)cc1)OCCCC[C@@H](C)O2,1,1,4,-21,1
Cc1cccc(C2Nc3ccccc3C(=O)N2CCc2ccccc2)n1 (stereo not given),2,5,1,-3,-2
CCCC#Cc1ccc([C@H]2[C@@H](CO)N3C(=O)CN(S(=O)(=O)Cc4ccccc4)C[C@@H]23)cc1,-13,1,-2,6,3
C[C@H](CO)N1C[C@H](C)[C@H](CN(C)C(=O)c2ccncc2)Oc2ncc(C#CC3CCCCC3)cc2C1=O,4,1,-1,7,0
Cn1nc(C(C)(C)C)cc1NC(=O)Nc1cc(Cl)cc(Cl)c1,-20*,4,-4,3,0
COC(=O)C[C@H]1CC[C@@H]2[C@@H](COc3ccc(NC(=O)c4cccc(Cl)c4)cc3C(=O)N2C)O1,-7,nt,4,7,16*
CC(C)c1cccc(-c2csc(C(O)c3ccco3)n2)c1 (stereo not given),-4,8.9*,-1,-7,-1
C=CCN(C(=O)c1csnn1)C(C(=O)NC1CCCC1)c1c(F)cccc1Cl (stereo not given),-21*,0,3,-1,-4
CC(C)c1cn([C@H]2C[C@@H]3O[C@@H](CO)CC[C@@H]3O[C@@H]2CCc2ccc(C#CC3(O)CCCC3)cc2)nn1,nt,3,-3,-36,3
COc1ccc(CNC(=O)/C=C/[C@H]2O[C@@H](n3cnc4c(NC(=O)c5ccccc5)ncnc43)[C@H](O)[C@@H]2O)cc1,2,-2,-11,3,-4
CC(=O)Nc1nc2ccccc2n1Cc1ccccc1Cl,-23*,-14,-2,-3,3
O=C1c2ccccc2C(=O)N1CN(C(=O)c1ccccc1[N+](=O)[O-])c1ccc(F)cc1,-11,0,3,-2,0
CC(C)(C)c1cc(C(c2cccnc2)N2CCN(CCO)CC2)cc(C(C)(C)C)c1O (stereo not given),-30*,-4,15,11,-6
Cc1ccc(S(=O)(=O)Nc2ccc3c(c2)CC(=O)N([C@@H](C)CO)C[C@H](C)[C@@H](CN(C)Cc2ccc4c(c2)OCO4)O3)cc1,-55,2,-1,-2,3
O=C(C[C@@H]1C[C@H]2c3cc(NC(=O)CC4CC4)ccc3O[C@H]2[C@H](CO)O1)NCC(F)(F)F,2,7,-4,5,0
CC(C)n1nnnc1C1c2ccccc2C(=O)N1CCc1c[nH]c2ccccc12 (stereo not given),-30*,-3,nt,-3,-1
CN1CCN(Cc2c(O)ccc3cc(-c4ccccn4)c(=O)oc23)CC1,11,2,112*,0,-98
